Published values collected from several papers.
Target: Tyrosine-protein kinase receptor Tie-1 (TIE1, Homo sapiens, UniProt P35590)

Compound | assay | conditions | remaining binding [%]
CCN1CCN(Cc2ccc(C(=O)Nc3ccc(C)c(Oc4ccc5c(c4)CC(=O)N5)c3)cc2C(F)(F)F)CC1 | binding, competition with immobilised ligand | 1 µM | 79
Cc1noc([C@H]2C[C@@H](c3ccc(C(F)(F)F)cc3)CN(C(=O)N3CCS(=O)(=O)C3)C2)n1 | cell-free assay, competition with immobilised ligand | 1 µM | 89
O=C(c1ccc(Nc2nccc(-c3cc4ccccc4s3)n2)cc1)N1CCC(N2CCCC2)CC1 | binding, competition with immobilised ligand | 1 µM | 23
O=C(Nc1c[nH]nc1C(=O)NC1CCNCC1)c1cc(F)cc(F)c1 | binding, competition with immobilised ligand | 1 µM | 100
CCCCN(CCCC)C(=O)CN1C[C@@H](c2cc(OC)c3c(c2)OCO3)[C@H](C(=O)O)[C@H]1CC(C)(C)CCC | cell-free assay, competition with immobilised ligand | 1 µM | 94.7
COc1cnc(Nc2cccc(S(N)(=O)=O)c2)nc1N1CCN(c2ccccc2)C(=O)C1 | binding, competition with immobilised ligand | 1 µM | 100
C[C@H]1CCN(c2nccc(-c3cnn4ncccc34)n2)C1 | binding | 1 µM | 75
CNCc1ccccc1-c1csc([C@H](C)Nc2nc(C)nc3cc(OC)c(OC)cc23)c1 | cell-free assay, competition with immobilised ligand | 1 µM | 100
COc1ccnn2ncc(-c3ccnc(N(C)C)n3)c12 | binding | 1 µM | 81
FC(F)(F)Oc1cccc(-c2cnc3ccc(-c4ccncc4)nn23)c1 | cell-free assay, competition with immobilised ligand | 5 µM | 84
CN(C)c1nccc(-c2cnn3ncccc23)n1 | binding | 1 µM | 100
CNC(=O)c1ccc(Nc2ncc(C(F)(F)F)c(NCc3nccnc3N(C)S(C)(=O)=O)n2)cc1 | cell-free assay, competition with immobilised ligand | 0.1 µM | 47
O=C(c1ccc(Nc2ncc(Cl)c(-c3cc4ccccc4s3)n2)cc1)N1CCC(N2CCCC2)CC1 | binding, competition with immobilised ligand | 1 µM | 4.8
C[C@@H](c1ccc(-n2cnc3c(N)ncnc32)cc1)N1CCc2nn(C)c(Cc3ccccc3)c2C1=O | binding, competition with immobilised ligand | 0.1 µM | 84
COc1cnc(Nc2cccc(S(N)(=O)=O)c2)nc1N1CCN(c2ccccc2)CC1 | binding, competition with immobilised ligand | 1 µM | 99
N[C@@H]1CCN(c2nccc(-c3cnn4ncccc34)n2)C1 | binding | 1 µM | 100
CS(=O)(=O)N1CCCC(NC(=O)[C@H](CCC2CCCCC2)NC(=O)c2ccc(CNC(=O)c3cnc4ccccn34)cc2)C1 (stereo partly shown) | cell-free assay, competition with immobilised ligand | 0.1 µM | 100
CN(c1nccc(-c2cnn3ncccc23)n1)C1CC1 | binding | 1 µM | 100
CS(=O)(=O)NCC[C@H](NC(=O)c1cncc2c1cnn2-c1ccc(F)cc1)c1ccnc(S(C)(=O)=O)c1 | cell-free assay, competition with immobilised ligand | 1 µM | 100
Cc1cnn2ncc(-c3ccnc(N(C)C)n3)c2c1 | binding | 1 µM | 98
C[C@@H](c1cccc(C#N)c1)n1cc(Cl)cc(C(N)=O)c1=N | cell-free assay, competition with immobilised ligand | 1 µM | 87
Cc1cnc(Nc2ccc(C(=O)N3CCC(N4CCCC4)CC3)cc2)nc1-c1cc2ccccc2s1 | binding, competition with immobilised ligand | 1 µM | 10
